Source: ChEMBL document CHEMBL5724801, “EUbOPEN Chemogenomics Library - Multiplex” (2024)
Several values for one entry are separate records, joined by “and”; a condition that tells them apart may be missing. Equal entries are not always repeated.

Tested on: Fibroblast
Assay: Multiplex assay against human fibroblast
Format: toxicity, cell-based
How it was run: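 Four dyes were applied at seeding to live cells: Hoechst33342, BioTracker Green Microtubule Cytoskeleton Dye, MitoTracker Red and Annexin V Alexa Fluor 680. Imaging after compound addition used a CQ1 microscope at 37°C and 5% CO2. CellPathfinder machine-learning gating then sorted cells into Hoechst high-intensity objects or normal cells, normal cells into healthy, pyknosed or fragmented nuclei, and pyknosed cells into mitotic or apoptotic, with tubulin, mitochondrial-mass and membrane-permeability phenotypes given as per cents of healthy-nucleus cells.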

[1] = 12 h, 1 µM, compound concentration 1 uM
[2] = 12 h, 10 µM, compound concentration 10 uM
[3] = 24 h, 1 µM, compound concentration 1 uM
[4] = 24 h, 10 µM, compound concentration 10 uM
[5] = 48 h, 1 µM, compound concentration 1 uM
[6] = 48 h, 10 µM, compound concentration 10 uM

Compound: CN1[C@@H](CC(=O)c2ccccc2)CCC[C@H]1C[C@H](O)c1ccccc1.Cl [LOBELINE HYDROCHLORIDE]
- Population Apoptotic (%) [1]: 11.11% and 18.52%
- Population Fragmented Nuclei (%) [1]: 12.29% and 4.19%
- Population Healthy Nuclei (%) [1]: 57.54% and 81.68%
- Population Hoechst High Intensity Objects (%) [1]: 0%
- Population Membrane Permeable-Phenotype (%) [1]: 3.88% and 3.21%
- Population Mitochondria Different-Phenotype (%) [1]: 13.59% and 7.05%
- Population Mitotic Cells (%) [1]: 88.89% and 81.48%
- Population Normal (%) [1]: 100%
- Population Pyknosed Nuclei (%) [1]: 30.17% and 14.14%
- Population Tubulin-Different-Phenotype (%) [1]: 15.53% and 14.1%
- Total Cell Count [1]: 179 and 191
- Population Apoptotic (%) [2]: 16.36% and 11.43%
- Population Fragmented Nuclei (%) [2]: 9.48% and 12.07%
- Population Healthy Nuclei (%) [2]: 64.45% and 72.84%
- Population Hoechst High Intensity Objects (%) [2]: 0%
- Population Membrane Permeable-Phenotype (%) [2]: 8.09% and 4.73%
- Population Mitochondria Different-Phenotype (%) [2]: 25% and 14.79%
- Population Mitotic Cells (%) [2]: 83.64% and 88.57%
- Population Normal (%) [2]: 100%
- Population Pyknosed Nuclei (%) [2]: 26.07% and 15.09%
- Population Tubulin-Different-Phenotype (%) [2]: 35.29% and 43.2%
- Total Cell Count [2]: 211 and 232
- Population Fragmented Nuclei (%) [3]: 8.95% and 0.5%
- Population Healthy Nuclei (%) [3]: 64.21% and 85.07%
- Population Hoechst High Intensity Objects (%) [3]: 0%
- Population Membrane Permeable-Phenotype (%) [3]: 3.28% and 3.51%
- Population Mitochondria Different-Phenotype (%) [3]: 11.48% and 7.02%
- Population Mitotic Cells (%) [3]: 96.08% and 82.76%
- Population Normal (%) [3]: 100%
- Population Pyknosed Nuclei (%) [3]: 26.84% and 14.43%
- Population Tubulin-Different-Phenotype (%) [3]: 28.69% and 18.13%
- Total Cell Count [3]: 190 and 201
- Population Fragmented Nuclei (%) [4]: 9.69% and 11.42%
- Population Healthy Nuclei (%) [4]: 75.77% and 77.95%
- Population Hoechst High Intensity Objects (%) [4]: 0%
- Population Membrane Permeable-Phenotype (%) [4]: 2.33% and 2.02%
- Population Mitochondria Different-Phenotype (%) [4]: 22.09% and 12.12%
- Population Mitotic Cells (%) [4]: 93.94% and 66.67%
- Population Normal (%) [4]: 100%
- Population Pyknosed Nuclei (%) [4]: 14.54% and 10.63%
- Population Tubulin-Different-Phenotype (%) [4]: 43.02% and 41.41%
- Total Cell Count [4]: 227 and 254
- Population Apoptotic (%) [5]: 23.08% and 23.53%
- Population Fragmented Nuclei (%) [5]: 9.22% and 3.83%
- Population Healthy Nuclei (%) [5]: 84.47% and 88.04%
- Population Hoechst High Intensity Objects (%) [5]: 0%
- Population Membrane Permeable-Phenotype (%) [5]: 1.15% and 1.63%
- Population Mitochondria Different-Phenotype (%) [5]: 8.62% and 3.26%
- Population Mitotic Cells (%) [5]: 76.92% and 76.47%
- Population Normal (%) [5]: 100%
- Population Pyknosed Nuclei (%) [5]: 6.31% and 8.13%
- Population Tubulin-Different-Phenotype (%) [5]: 9.2% and 7.07%
- Total Cell Count [5]: 206 and 209
- Population Apoptotic (%) [6]: 30.77% and 35.71%
- Population Fragmented Nuclei (%) [6]: 10.79% and 10.97%
- Population Healthy Nuclei (%) [6]: 83.82% and 83.12%
- Population Hoechst High Intensity Objects (%) [6]: 0%
- Population Membrane Permeable-Phenotype (%) [6]: 1.98% and 6.09%
- Population Mitochondria Different-Phenotype (%) [6]: 11.39% and 5.58%
- Population Mitotic Cells (%) [6]: 69.23% and 64.29%
- Population Normal (%) [6]: 100%
- Population Pyknosed Nuclei (%) [6]: 5.39% and 5.91%
- Population Tubulin-Different-Phenotype (%) [6]: 12.38% and 25.89%
- Total Cell Count [6]: 241 and 237

Compound: C[C@H](NC(=O)CNC(=O)c1cccc(Cl)c1)c1ccccc1
- Population Apoptotic (%) [1]: 50% and 44%
- Population Fragmented Nuclei (%) [1]: 18% and 28%
- Population Healthy Nuclei (%) [1]: 71% and 53%
- Population Hoechst High Intensity Objects (%) [1]: 0% and 3%
- Population Membrane Permeable-Phenotype (%) [1]: 0% and 6%
- Population Mitochondria Different-Phenotype (%) [1]: 4% and 2%
- Population Mitotic Cells (%) [1]: 50% and 56%
- Population Normal (%) [1]: 100% and 96%
- Population Pyknosed Nuclei (%) [1]: 10% and 18%
- Population Tubulin-Different-Phenotype (%) [1]: 17% and 41%
- Total Cell Count [1]: 94 and 140
- Population Apoptotic (%) [2]: 48% and 43%
- Population Fragmented Nuclei (%) [2]: 15% and 31%
- Population Healthy Nuclei (%) [2]: 58% and 43%
- Population Hoechst High Intensity Objects (%) [2]: 2% and 1%
- Population Membrane Permeable-Phenotype (%) [2]: 0% and 13%
- Population Mitochondria Different-Phenotype (%) [2]: 8% and 3%
- Population Mitotic Cells (%) [2]: 51% and 56%
- Population Normal (%) [2]: 97% and 98%
- Population Pyknosed Nuclei (%) [2]: 26% and 24%
- Population Tubulin-Different-Phenotype (%) [2]: 35% and 54%
- Total Cell Count [2]: 106 and 124
- Population Apoptotic (%) [3]: 43% and 33%
- Population Fragmented Nuclei (%) [3]: 17% and 30%
- Population Healthy Nuclei (%) [3]: 65% and 50%
- Population Hoechst High Intensity Objects (%) [3]: 1% and 3%
- Population Membrane Permeable-Phenotype (%) [3]: 1% and 8%
- Population Mitochondria Different-Phenotype (%) [3]: 3% and 4%
- Population Mitotic Cells (%) [3]: 56% and 66%
- Population Normal (%) [3]: 98% and 96%
- Population Pyknosed Nuclei (%) [3]: 17% and 19%
- Population Tubulin-Different-Phenotype (%) [3]: 25% and 42%
- Total Cell Count [3]: 93 and 145
- Population Apoptotic (%) [4]: 52% and 56%
- Population Fragmented Nuclei (%) [4]: 14% and 33%
- Population Healthy Nuclei (%) [4]: 61% and 45%
- Population Hoechst High Intensity Objects (%) [4]: 2% and 5%
- Population Membrane Permeable-Phenotype (%) [4]: 1% and 5%
- Population Mitochondria Different-Phenotype (%) [4]: 3% and 7%
- Population Mitotic Cells (%) [4]: 48% and 43%
- Population Normal (%) [4]: 97% and 94%
- Population Pyknosed Nuclei (%) [4]: 24% and 20%
- Population Tubulin-Different-Phenotype (%) [4]: 45% and 64%
- Total Cell Count [4]: 107 and 118
- Population Apoptotic (%) [5]: 33% and 40%
- Population Fragmented Nuclei (%) [5]: 20% and 29%
- Population Healthy Nuclei (%) [5]: 67% and 52%
- Population Hoechst High Intensity Objects (%) [5]: 1% and 3%
- Population Membrane Permeable-Phenotype (%) [5]: 0% and 4%
- Population Mitochondria Different-Phenotype (%) [5]: 0% and 2%
- Population Mitotic Cells (%) [5]: 66% and 60%
- Population Normal (%) [5]: 98% and 96%
- Population Pyknosed Nuclei (%) [5]: 12% and 17%
- Population Tubulin-Different-Phenotype (%) [5]: 26% and 44%
- Total Cell Count [5]: 95 and 147
- Population Apoptotic (%) [6]: 68% and 69%
- Population Fragmented Nuclei (%) [6]: 15% and 38%
- Population Healthy Nuclei (%) [6]: 56% and 50%
- Population Hoechst High Intensity Objects (%) [6]: 7% and 4%
- Population Membrane Permeable-Phenotype (%) [6]: 1% and 6%
- Population Mitochondria Different-Phenotype (%) [6]: 15% and 5%
- Population Mitotic Cells (%) [6]: 31% and 30%
- Population Normal (%) [6]: 92% and 95%
- Population Pyknosed Nuclei (%) [6]: 27% and 11%
- Population Tubulin-Different-Phenotype (%) [6]: 50% and 67%
- Total Cell Count [6]: 112 and 121

Compound: CC(C)(C)c1cc(C(C)(C)C)c(NC(=O)c2c[nH]c3ccccc3c2=O)cc1O [IVACAFTOR]
- Population Apoptotic (%) [1]: 10.53% and 22.22%
- Population Healthy Nuclei (%) [1]: 60.13% and 75%
- Population Hoechst High Intensity Objects (%) [1]: 0%
- Population Membrane Permeable-Phenotype (%) [1]: 1.09% and 0.74%
- Population Mitotic Cells (%) [1]: 89.47% and 77.78%
- Population Normal (%) [1]: 100%
- Population Pyknosed Nuclei (%) [1]: 24.84% and 20%
- Population Tubulin-Different-Phenotype (%) [1]: 15.22% and 9.63%
- Total Cell Count [1]: 153 and 180
- Population Apoptotic (%) [2]: 15.07% and 33.33%
- Population Fragmented Nuclei (%) [2]: 15.18% and 7.21%
- Population Healthy Nuclei (%) [2]: 46.6% and 73.87%
- Population Hoechst High Intensity Objects (%) [2]: 0%
- Population Membrane Permeable-Phenotype (%) [2]: 0% and 3.05%
- Population Mitochondria Different-Phenotype (%) [2]: 21.35% and 13.41%
- Population Mitotic Cells (%) [2]: 84.93% and 66.67%
- Population Normal (%) [2]: 100%
- Population Pyknosed Nuclei (%) [2]: 38.22% and 18.92%
- Population Tubulin-Different-Phenotype (%) [2]: 24.72% and 29.27%
- Total Cell Count [2]: 191 and 222
- Population Apoptotic (%) [3]: 2.7% and 8%
- Population Fragmented Nuclei (%) [3]: 9.82% and 4.92%
- Population Healthy Nuclei (%) [3]: 67.48% and 81.42%
- Population Hoechst High Intensity Objects (%) [3]: 0%
- Population Membrane Permeable-Phenotype (%) [3]: 3.64% and 2.01%
- Population Mitochondria Different-Phenotype (%) [3]: 10.91% and 10.07%
- Population Mitotic Cells (%) [3]: 97.3% and 92%
- Population Normal (%) [3]: 100%
- Population Pyknosed Nuclei (%) [3]: 22.7% and 13.66%
- Population Tubulin-Different-Phenotype (%) [3]: 11.82% and 11.41%
- Total Cell Count [3]: 163 and 183
- Population Apoptotic (%) [4]: 13.85% and 28.57%
- Population Fragmented Nuclei (%) [4]: 9.6% and 8.97%
- Population Healthy Nuclei (%) [4]: 53.67% and 78.48%
- Population Hoechst High Intensity Objects (%) [4]: 0%
- Population Membrane Permeable-Phenotype (%) [4]: 2.11% and 0.57%
- Population Mitochondria Different-Phenotype (%) [4]: 21.05% and 24.57%
- Population Mitotic Cells (%) [4]: 86.15% and 71.43%
- Population Normal (%) [4]: 100%
- Population Pyknosed Nuclei (%) [4]: 36.72% and 12.56%
- Population Tubulin-Different-Phenotype (%) [4]: 45.26% and 44%
- Total Cell Count [4]: 177 and 223
- Population Fragmented Nuclei (%) [5]: 10.22% and 4.66%
- Population Healthy Nuclei (%) [5]: 83.33% and 86.53%
- Population Hoechst High Intensity Objects (%) [5]: 0%
- Population Membrane Permeable-Phenotype (%) [5]: 1.94% and 0%
- Population Mitotic Cells (%) [5]: 75% and 94.12%
- Population Normal (%) [5]: 100%
- Population Pyknosed Nuclei (%) [5]: 6.45% and 8.81%
- Population Tubulin-Different-Phenotype (%) [5]: 7.74% and 11.98%
- Total Cell Count [5]: 186 and 193
- Population Apoptotic (%) [6]: 21.88% and 28.57%
- Population Fragmented Nuclei (%) [6]: 11.48% and 7.92%
- Population Healthy Nuclei (%) [6]: 73.21% and 86.25%
- Population Hoechst High Intensity Objects (%) [6]: 0%
- Population Membrane Permeable-Phenotype (%) [6]: 0.65% and 0.97%
- Population Mitochondria Different-Phenotype (%) [6]: 25.49% and 13.53%
- Population Mitotic Cells (%) [6]: 78.12% and 71.43%
- Population Normal (%) [6]: 100%
- Population Pyknosed Nuclei (%) [6]: 15.31% and 5.83%
- Population Tubulin-Different-Phenotype (%) [6]: 24.18% and 39.61%
- Total Cell Count [6]: 209 and 240
